Assay [1] deals with Staphylococcus aureus. The assay can be described thus: Antimicrobial activity against methicillin-resistant Staphylococcus aureus ATCC 1708 at 200 ug/ml by Alamar blue based CLSI method. Format: functional, organism-based. Put shortly:
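S. aureus ATCC 1708 tested by a modified CLSI method. Samples were dissolved in DMSO and serially diluted in 20% DMSO/saline, and final test concentrations were 1/100th of the DMSO stock. MIC was taken as the lowest concentration with no detectable growth.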
A general note: Resazurin is reduced to fluorescent resorufin, in cell work by metabolically active cells.

Assay [2] has as its system Escherichia coli. Put plainly: Antimicrobial activity against Escherichia coli ATCC 2452 at 200 ug/ml by Alamar blue based CLSI method. The class given is functional, organism-based.
In assay [3] the test system is Pseudomonas aeruginosa. The assay can be described thus: Antimicrobial activity against Pseudomonas aeruginosa ATCC 2108 at 200 ug/ml by Alamar blue based CLSI method. Format: functional, organism-based.
For assay [4], the system named is Mycobacterium intracellulare. Put plainly: Antimycobacterial activity against Mycobacterium intracellulare ATCC 23068 after 70 to 74 hrs by Alamar blue based CLSI method. Format: functional.
In assay [5] the test system is Mycobacterium tuberculosis. Put plainly: Antimycobacterial activity against Mycobacterium tuberculosis ATCC 25177 after 5 days by Alamar blue based CLSI method. Format: functional. The conditions noted are these: H37Ra, 120 h.
In assay [6] the test system is Staphylococcus aureus. The assay can be described thus: Growth inhibition of Staphylococcus aureus EAMC30 at 62.5 ug/ml by Alamar blue based CLSI method relative to control. The settings on record: read-out: GI. The class given is functional.

≈ marks a conversion by molar mass, not a printed value. Calls of active or inactive are those of the source.

Take `CCCC(=O)O[C@H](c1ccc([N+](=O)[O-])cc1)[C@@H](COC(=O)CC)NC(=O)C(Cl)Cl`: the result in assay [1], in assay [2] and in assay [3] was inactive.

As to `O=C(N[C@H](CO)[C@H](O)c1ccc([N+](=O)[O-])cc1)C(Cl)Cl` [CHLORAMPHENICOL], the MIC (as a rule, the smallest concentration in the dilution series that meets the test's criterion for growth inhibition) was 25 µg/mL (≈ 77.4 µM) in assay [4] and > 100 µg/mL in assay [5].

Take `CCC(=O)OC[C@@H](NC(=O)C(Cl)Cl)[C@H](OC(=O)CC)c1ccc([N+](=O)[O-])cc1`: the outcome in assay [1], in assay [2] and in assay [3] was inactive. Besides, the inhibition of growth at 62.5 µg/mL in assay [6] is 40%.

`CCC(=O)OC[C@@H](NC(=O)C(Cl)Cl)[C@H](OC(C)=O)c1ccc([N+](=O)[O-])cc1`: the result in assay [1], in assay [2] and in assay [3] was inactive.

On to `CCC(=O)OC[C@@H](NC(=O)C(Cl)Cl)[C@H](O)c1ccc([N+](=O)[O-])cc1`, for which the outcome in assay [1], in assay [2] and in assay [3] was inactive. Further, the inhibition of growth at 62.5 µg/mL in assay [6] came out at 72%.

As for `CC(=O)OC[C@@H](NC(=O)C(Cl)Cl)[C@H](O)c1ccc([N+](=O)[O-])cc1`, the result in assay [1], in assay [2] and in assay [3] was inactive. For the same compound, in assay [6], the inhibition of growth at 62.5 µg/mL is 15%. In assay [4], this compound had an MIC of 25 µg/mL (≈ 68.5 µM).

On to `O=C(O[C@H](c1ccc([N+](=O)[O-])cc1)[C@@H](CO)NC(=O)C(Cl)Cl)c1ccc([N+](=O)[O-])cc1`, for which, in assay [6], the inhibition of growth at 62.5 µg/mL amounted to 59%. The MIC was found to be 12.5 µg/mL (≈ 26.5 µM) in assay [4] and 50 µg/mL (≈ 106 µM) in assay [5].

As for `CCCC(=O)OC[C@@H](NC(=O)C(Cl)Cl)[C@H](O)c1ccc([N+](=O)[O-])cc1`, the outcome in assay [1], in assay [2] and in assay [3] was inactive. Also, the inhibition of growth at 62.5 µg/mL in assay [6] is 36%.

With `CCCC(=O)OC[C@@H](NC(=O)C(Cl)Cl)[C@H](OC(=O)CC)c1ccc([N+](=O)[O-])cc1`, the outcome in assay [1], in assay [2] and in assay [3] was inactive.

Turning to `CCCC(=O)OC[C@@H](NC(=O)C(Cl)Cl)[C@H](OC(=O)CCC)c1ccc([N+](=O)[O-])cc1`, the result in assay [1], in assay [2] and in assay [3] was inactive. Also, in assay [6], the inhibition of growth at 62.5 µg/mL worked out at 11%.

Take `CC(=O)OC[C@@H](NC(=O)C(Cl)Cl)[C@H](OC(C)=O)c1ccc([N+](=O)[O-])cc1`: the result in assay [1], in assay [2] and in assay [3] was inactive.

As for `O=C(/C=C/c1ccccc1)O[C@H](c1ccc([N+](=O)[O-])cc1)[C@@H](CO)NC(=O)C(Cl)Cl`, the inhibition of growth at 62.5 µg/mL in assay [6] amounted to 35%.

The compound `CC(=O)O[C@H](c1ccc([N+](=O)[O-])cc1)[C@@H](CO)NC(=O)C(Cl)Cl` displayed an MIC in assay [4] of 25 µg/mL (≈ 68.5 µM).

The values are drawn from ChEMBL document CHEMBL4145617, “Chloramphenicol Derivatives with Antibacterial Activity Identified by Functional Metagenomics” (2018).
